Laboratory results: ChEMBL document CHEMBL4007487, “Discovery of Novel Pyridone-Conjugated Monosulfactams as Potent and Broad-Spectrum Antibiotics for Multidrug-Resistant Gram-Negative Infections” (J Med Chem, 2017)
Converted amounts (≈) assume the structure as drawn.

Tests used:
Pseudomonas aeruginosa = assay: Antibacterial activity against extended spectrum beta-lactamase IMP-4 producing multidrug resistant Pseudomonas aeruginosa clinical isolates after 18 hrs by broth microdilution method; type: functional
Acinetobacter baumannii = assay: Antibacterial activity against extended spectrum beta-lactamase OXA-23 producing multidrug resistant Acinetobacter baumannii clinical isolates after 18 hrs by broth microdilution method; type: functional
Klebsiella pneumoniae = assay: Antibacterial activity against extended spectrum beta-lactamase KPC-2 producing multidrug resistant Klebsiella pneumoniae clinical isolates after 18 hrs by broth microdilution method; type: functional
Escherichia coli = assay: Antibacterial activity against extended spectrum beta-lactamases producing Escherichia coli clinical isolates after 18 hrs by broth microdilution method; type: functional
Plasma = assay: Fraction unbound in human plasma at 10 uM after 4 hrs by LC-MS/MS based rapid equilibrium dialysis method; type: ADME, cell-free
Summary of the method: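 Human plasma spiked at 10 μM was dialysed against buffer in a rapid equilibrium dialysis device for 4 h at 37 °C under 5% CO2 (n = 4). Both sides were quantified by LC–MS/MS. Fraction unbound was taken as the buffer concentration divided by the total plasma-side concentration.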

[1] = Drug degradation in human plasma at 10 uM after 4 hrs by LC-MS/MS analysis; type: ADME, cell-free; conditions: read-out: Drug degradation
Summary of the method: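 Human plasma containing compound (10 μM, n = 4) was incubated for 4 h at 37 °C under 5% CO2. Concentrations at T0 and at 4 h were measured by LC–MS/MS, and degradation was expressed as a percentage relative to the T0 average.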

[2] = Klebsiella pneumoniae, 18 h, read-out: MIC

Structure (SMILES) | MIC (Pseudomonas aeruginosa) | MIC (Acinetobacter baumannii) | MIC (Klebsiella pneumoniae; [2]) | MIC (Escherichia coli) | Fu (Plasma) | metabolised at 4 h, 10 µM [1] | MIC (Klebsiella pneumoniae)
CC1(C)[C@H](NC(=O)/C(=N\OC(c2nccs2)c2cc(=O)c(O)cn2O)c2csc(N)n2)C(=O)N1OS(=O)(=O)O (some centres not stated) | 1 to 2 µg/mL (≈ 1.66 to 3.32 µM) | 0.5 to 2 µg/mL (≈ 0.831 to 3.32 µM) |  |  |  |  | 
CC1(C)[C@H](NC(=O)/C(=N\OC(c2ccccc2)c2cc(=O)c(O)cn2O)c2csc(N)n2)C(=O)N1OS(=O)(=O)O (some centres not stated) | 0.5 to 2 µg/mL (≈ 0.841 to 3.36 µM) | 0.5 to 2 µg/mL (≈ 0.841 to 3.36 µM) |  |  |  |  | 
CC(C)[C@@H](O/N=C(\C(=O)N[C@@H]1C(=O)N(OS(=O)(=O)O)C1(C)C)c1nc(N)sc1Cl)c1cc(=O)c(O)cn1O | 0.5 to 4 µg/mL (≈ 0.84 to 6.72 µM) | 0.25 to 64 µg/mL (≈ 0.42 to 108 µM) | 0.5 to 2 µg/mL (≈ 0.84 to 3.36 µM) | 0.125 to 1 µg/mL (≈ 0.21 to 1.68 µM) |  |  | 
CC(C)[C@@H](O/N=C(\C(=O)N[C@@H]1C(=O)N(OS(=O)(=O)O)C1(C)C)c1csc(N)n1)c1cc(=O)c(O)cn1O | 1 to 4 µg/mL (≈ 1.78 to 7.14 µM) | 0.25 to 64 µg/mL (≈ 0.446 to 114 µM) | 0.06 to 0.5 µg/mL (≈ 0.107 to 0.892 µM) | 0.06 to 2 µg/mL (≈ 0.107 to 3.57 µM) |  |  | 
CSC[C@@H](O/N=C(\C(=O)N[C@@H]1C(=O)N(OS(=O)(=O)O)C1(C)C)c1csc(N)n1)c1cc(=O)c(O)cn1O | 1 to 8 µg/mL (≈ 1.73 to 13.8 µM) | 0.5 to 2 µg/mL (≈ 0.864 to 3.46 µM) | 0.125 to 0.5 µg/mL (≈ 0.216 to 0.864 µM) |  |  |  | 
CC(O/N=C(\C(=O)N[C@@H]1C(=O)N(OS(=O)(=O)O)C1(C)C)c1nc(N)sc1Cl)c1cc(=O)c(O)cn1O (some centres not stated) | 0.5 to 4 µg/mL (≈ 0.882 to 7.06 µM) | 0.25 to 2 µg/mL (≈ 0.441 to 3.53 µM) | 0.06 to 1 µg/mL (≈ 0.106 to 1.76 µM) |  | 20% | 20% | 
CC1(C)[C@H](NC(=O)/C(=N\OCc2ccn(O)c(=O)c2)c2csc(N)n2)C(=O)N1OS(=O)(=O)O | 64 µg/mL (≈ 127 µM) | 4 to 64 µg/mL (≈ 7.96 to 127 µM) | 4 to 64 µg/mL (≈ 7.96 to 127 µM) | 0.25 to 4 µg/mL (≈ 0.498 to 7.96 µM) |  |  | 
CC1(C)[C@H](NC(=O)/C(=N\OC(C(=O)O)c2cc(=O)c(O)cn2O)c2csc(N)n2)C(=O)N1OS(=O)(=O)O (some centres not stated) | 1 to 4 µg/mL (≈ 1.78 to 7.11 µM) | 0.5 µg/mL (≈ 0.889 µM) | 0.25 to 1 µg/mL (≈ 0.444 to 1.78 µM) | 0.125 to 4 µg/mL (≈ 0.222 to 7.11 µM) |  |  | 
CC(C)OCC(O/N=C(\C(=O)N[C@@H]1C(=O)N(OS(=O)(=O)O)C1(C)C)c1csc(N)n1)c1cc(=O)c(O)cn1O (some centres not stated) | 0.5 to 8 µg/mL (≈ 0.847 to 13.5 µM) | 1 to 8 µg/mL (≈ 1.69 to 13.5 µM) | 0.25 to 64 µg/mL (≈ 0.423 to 108 µM) |  |  |  | 
CC(=O)N(O)CCO/N=C(\C(=O)N[C@@H]1C(=O)N(OS(=O)(=O)O)C1(C)C)c1csc(N)n1 | ≥ 64 µg/mL | 16 to 64 µg/mL (≈ 33.3 to 133 µM) | 32 to 64 µg/mL (≈ 66.6 to 133 µM) | 4 to 32 µg/mL (≈ 8.32 to 66.6 µM) |  |  | 
CC(C)[C@@H](O/N=C(\C(=O)N[C@@H]1C(=O)N(OS(=O)(=O)O)C1(C)C)c1nsc(N)n1)c1cc(=O)c(O)cn1O | 1 to 4 µg/mL (≈ 1.78 to 7.12 µM) | 0.5 to 64 µg/mL (≈ 0.89 to 114 µM) | 0.5 to 2 µg/mL (≈ 0.89 to 3.56 µM) | 0.5 to 8 µg/mL (≈ 0.89 to 14.2 µM) |  |  | 
CC1(C)[C@H](NC(=O)/C(=N\OC(c2cccs2)c2cc(=O)c(O)cn2O)c2csc(N)n2)C(=O)N1OS(=O)(=O)O (some centres not stated) | 0.5 to 2 µg/mL (≈ 0.832 to 3.33 µM) | 0.5 to 2 µg/mL (≈ 0.832 to 3.33 µM) | 0.06 to 16 µg/mL (≈ 0.0999 to 26.6 µM) |  |  |  | 
Cn1nc(O)c(=O)nc1SCCO/N=C(\C(=O)N[C@@H]1C(=O)N(OS(=O)(=O)O)C1(C)C)c1csc(N)n1 | 16 to 64 µg/mL (≈ 28.3 to 113 µM) | 16 to 64 µg/mL (≈ 28.3 to 113 µM) | 16 to 64 µg/mL (≈ 28.3 to 113 µM) | 1 to 8 µg/mL (≈ 1.77 to 14.2 µM) |  |  | 
CC(C)SCC(O/N=C(\C(=O)N[C@@H]1C(=O)N(OS(=O)(=O)O)C1(C)C)c1csc(N)n1)c1cc(=O)c(O)cn1O (some centres not stated) | 0.25 to 4 µg/mL (≈ 0.412 to 6.59 µM) | 0.25 to 2 µg/mL (≈ 0.412 to 3.3 µM) | 0.06 to 1 µg/mL (≈ 0.0989 to 1.65 µM) |  | 21% | 34% | 
Cc1cc(=O)c(O)cn1CCO/N=C(\C(=O)N[C@@H]1C(=O)N(OS(=O)(=O)O)C1(C)C)c1csc(N)n1 | 64 µg/mL (≈ 121 µM) | 8 to 64 µg/mL (≈ 15.1 to 121 µM) | 8 to 64 µg/mL (≈ 15.1 to 121 µM) | 1 to 64 µg/mL (≈ 1.88 to 121 µM) |  |  | 
CSC[C@H](O/N=C(\C(=O)N[C@@H]1C(=O)N(OS(=O)(=O)O)C1(C)C)c1csc(N)n1)c1cc(=O)c(O)cn1O | 0.5 to 2 µg/mL (≈ 0.864 to 3.46 µM) | 0.5 to 4 µg/mL (≈ 0.864 to 6.91 µM) |  |  | 29% | 39% | >0.06 to 64 µg/mL
CC(O/N=C(\C(=O)N[C@@H]1C(=O)N(OS(=O)(=O)O)C1(C)C)c1nsc(N)n1)c1cc(=O)c(O)cn1O (some centres not stated) | 0.5 to 64 µg/mL (≈ 0.937 to 120 µM) | 2 to 64 µg/mL (≈ 3.75 to 120 µM) | 0.25 to 64 µg/mL (≈ 0.469 to 120 µM) |  | 37% | 13% | 
C=CC(O/N=C(\C(=O)N[C@@H]1C(=O)N(OS(=O)(=O)O)C1(C)C)c1csc(N)n1)c1cc(=O)c(O)cn1O (some centres not stated) | 0.5 to 2 µg/mL (≈ 0.918 to 3.67 µM) | 0.25 to 2 µg/mL (≈ 0.459 to 3.67 µM) |  |  |  |  | >0.03 to 64 µg/mL
CO/N=C(\C(=O)N[C@@H]1C(=O)N2C(C(=O)[O-])=CCS[C@H]12)c1csc(N)n1.[Na+] [CEFTIZOXIME SODIUM] | > 64 µg/mL | 32 to 64 µg/mL | 32 to 64 µg/mL | 0.5 to 2 µg/mL |  |  | 
